The subject of test [1] is MT4. The experiment in a line: Inhibitory effect on the proliferation of human T-lymphocyte MT-4 cells. It counts as functional, cell-based. The procedure, abridged:
(§1)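 MT-4 cells (7.5 × 10^4 per well) in growth medium were incubated with graded compound concentrations for 120 h at 37 °C in a humidified CO2 atmosphere. Cell viability was assessed by trypan blue dye exclusion. IC50 is the concentration required for 50% inhibition of proliferation.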

A short description of test [2]: Inhibitory effect on the proliferation of T-lymphoblast molt/4F cells. In kind it is functional. As to conditions: Homo sapiens. An outline of the steps:
(§2)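 7.5 × 10^4 cells in growth medium were exposed in microplate wells to a range of compound concentrations. Proliferation ran 72 h at 37 °C under humidified, CO2-controlled conditions, followed by Coulter counter cell counts. IC50 is the compound concentration giving 50% inhibition of proliferation.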

The nature of test [3]: Inhibitory effect on the proliferation of murine mammary carcinoma FM3A cells. It counts as functional, cell-based. As to conditions: Mus musculus. An outline of the steps: (§3)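 5 × 10^4 cells were suspended in growth medium in microplate wells with varying concentrations of compound. They grew for 48 h at 37 °C in a humidified CO2-controlled atmosphere and were then counted in a Coulter counter. IC50 is the concentration inhibiting cell proliferation by 50%.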

In test [4] the test system is Raji. The test is described as follows: Inhibitory effect on the proliferation of human B-lymphoblast Raji cells. In kind it is functional, cell-based. The procedure, abridged:
as §2

Test [5] has as its system L1210. The test is described as follows: Inhibitory effect on the proliferation of murine leukemia L1210 cells. It counts as functional, cell-based. As to conditions: Mus musculus. An outline of the steps:
as §3

Test [6] can be described thus: Inhibitory effect on the proliferation of human T-lymphoblast molt/4F cells. In kind it is functional. The procedure, abridged:
as §2

Test [7] relates to L1210. The experiment in a line: Inhibitory effect on the proliferation of murine leukemia L1210 cells. It counts as functional, cell-based. As to conditions: Mus musculus. The procedure, abridged: as §3
Test [8] has as its system MT4. The experiment in a line: Inhibitory effect on the proliferation of human T-lymphocyte MT-4 cells. It counts as functional, cell-based. The procedure, abridged: as §1
The subject of test [9] is Raji. The test is described as follows: Inhibitory effect on the proliferation of human B-lymphoblast Raji cells. It counts as functional, cell-based. An outline of the steps:
as §2

This passage reports IC50 results from ChEMBL document CHEMBL1126046, “Geiparvarin analogues. 3. Synthesis and cytostatic activity of 3(2H)-furanone and 4,5-dihydro-3(2H)-furanone congeners of geiparvarin, containing a geraniol-like fragment in the side chain” (J Med Chem, 1992).

≈ marks a conversion by molar mass, not a printed value.

By IC50 is commonly meant the concentration at which inhibition is half-maximal. A lower IC50 goes with greater potency in that assay.

Turning to `C/C(=C\COc1ccc2ccc(=O)oc2c1)CC/C=C(\C)C1=CC(=O)C(C)(C)O1`, the IC50 in the test on MT4 [1] was determined as 15.6 µg/mL (≈ 39.5 µM); in test [2], 28.5 µg/mL (≈ 72.2 µM); in [3], 53.7 µg/mL (≈ 136 µM); in the test with Raji [4], 25.2 µg/mL (≈ 63.9 µM); with L1210 [5], 39.7 µg/mL (≈ 101 µM).
For `C/C(=C\COc1ccc2ccc(=O)oc2c1)CC/C=C(\C)C1CC(=O)C(C)(C)O1` (stereo not given), in that order: 42.9 µg/mL (≈ 108 µM), 24.2 µg/mL (≈ 61 µM), 54.2 µg/mL (≈ 137 µM), 50.7 µg/mL (≈ 128 µM) and 64.5 µg/mL (≈ 163 µM).
Turning to `C/C(=C\COc1ccc2ccccc2c1)CC/C=C(\C)C1CC(=O)C(C)(C)O1` (stereo not given), the IC50 with MT4 [1] came to 48.8 µg/mL (≈ 129 µM); in test [6], 26.9 µg/mL (≈ 71.1 µM); in test [3] it was 38.4 µg/mL (≈ 101 µM); in the test on Raji [4], 47.9 µg/mL (≈ 127 µM); in the test on L1210 [5] it was 24.9 µg/mL (≈ 65.8 µM).
As to `COc1cccc(OC/C=C(\C)CC/C=C(\C)C2CC(=O)C(C)(C)O2)c1` (stereo not given), the IC50 in the test on L1210 [7] amounted to 66.5 µg/mL (≈ 186 µM); in [6], 33.8 µg/mL (≈ 94.3 µM); in the test on MT4 [8], 51.5 µg/mL (≈ 144 µM); in test [3], 68.7 µg/mL (≈ 192 µM); in the test with Raji [9] it was 50 µg/mL (≈ 139 µM).
Take `C/C(=C\COc1ccc2ccccc2c1)CC/C=C(\C)C1=CC(=O)C(C)(C)O1`: the concentration for half-maximal inhibition (IC50) with MT4 [1] was 38.6 µg/mL (≈ 103 µM); in test [6], 51.6 µg/mL (≈ 137 µM); in test [3], 56.4 µg/mL (≈ 150 µM); in the test on Raji [4], 63.2 µg/mL (≈ 168 µM); in the test on L1210 [5] it was 47.4 µg/mL (≈ 126 µM).
Consider `C/C(=C\COc1ccccc1)CC/C=C(\C)C1CC(=O)C(C)(C)O1` (stereo not given), for which the IC50 with L1210 [7] was 64 µg/mL (≈ 195 µM); in test [6] it was 27.6 µg/mL (≈ 84 µM); in the test with MT4 [8] it was 43.1 µg/mL (≈ 131 µM); in test [3] it was 59 µg/mL (≈ 180 µM); in the test on Raji [9], 50.7 µg/mL (≈ 154 µM).
Consider `C/C(=C\COc1c(Cl)cccc1Cl)CC/C=C(\C)C1CC(=O)C(C)(C)O1` (stereo not given), for which the IC50 in the test on L1210 [7] was 58 µg/mL (≈ 146 µM); in test [6], 50.5 µg/mL (≈ 127 µM); in the test on MT4 [8], 32.5 µg/mL (≈ 81.8 µM); in [3] it was 51.2 µg/mL (≈ 129 µM); in the test with Raji [4], 59.9 µg/mL (≈ 151 µM).
In the case of `COc1ccc(OC/C=C(\C)CC/C=C(\C)C2=CC(=O)C(C)(C)O2)cc1`, the half-maximal inhibitory concentration (IC50) came to 40.2 µg/mL (≈ 113 µM) with L1210 [7]; 38.6 µg/mL (≈ 108 µM) in [6]; 33.9 µg/mL (≈ 95.1 µM) with MT4 [8]; 43.8 µg/mL (≈ 123 µM) in [3]; 43 µg/mL (≈ 121 µM) in the test with Raji [9].
As for `C/C(=C\COc1ccccc1)CC/C=C(\C)C1=CC(=O)C(C)(C)O1`, the half-maximal inhibitory concentration (IC50) in test [6] was 35.2 µg/mL (≈ 108 µM); in the test on MT4 [8], 29.4 µg/mL (≈ 90.1 µM); in test [3], 44.2 µg/mL (≈ 135 µM); in the test with Raji [4], 40.3 µg/mL (≈ 123 µM); in the test with L1210 [5] it was 38.7 µg/mL (≈ 119 µM).
For the compound `COc1cccc(OC/C=C(\C)CC/C=C(\C)C2=CC(=O)C(C)(C)O2)c1`, the IC50 in the test on L1210 [7] was determined as 36.3 µg/mL (≈ 102 µM); in [6], 35.9 µg/mL (≈ 101 µM); in the test with MT4 [8] it was 34 µg/mL (≈ 95.4 µM); in test [3], 45.9 µg/mL (≈ 129 µM); in the test on Raji [9], 45.8 µg/mL (≈ 128 µM).
`C/C(=C\COc1ccc2ccc(=O)oc2c1)C1=CC(=O)C(C)(C)O1` [GEIPARVARIN]: the 50% inhibitory concentration (IC50) turned out to be 1.64 µg/mL (≈ 5.03 µM) in the test on MT4 [1]; 7.92 µg/mL (≈ 24.3 µM) in test [2]; 7.87 µg/mL (≈ 24.1 µM) in [3]; 8.25 µg/mL (≈ 25.3 µM) in the test with Raji [4]; 5.31 µg/mL (≈ 16.3 µM) in the test with L1210 [5].
As for `C/C(=C\COc1c(Cl)cccc1Cl)CC/C=C(\C)C1=CC(=O)C(C)(C)O1`, the IC50 was 30.7 µg/mL (≈ 77.7 µM) with L1210 [7]; 27.4 µg/mL (≈ 69.3 µM) in test [6]; 15.5 µg/mL (≈ 39.2 µM) in the test on MT4 [8]; 35.3 µg/mL (≈ 89.3 µM) in test [3]; 26.2 µg/mL (≈ 66.3 µM) in the test on Raji [9].
Turning to `C/C(=C\COc1ccc2ccc(=O)oc2c1)C1CC(=O)C(C)(C)O1` (stereo not given), the IC50 with MT4 [1] is 107 µg/mL (≈ 326 µM); in test [2], 97.5 µg/mL (≈ 297 µM); in test [3], 215 µg/mL (≈ 655 µM); in the test with Raji [4], 226 µg/mL (≈ 688 µM); with L1210 [5], 211 µg/mL (≈ 643 µM).
